# XBP1 UPR activ = activators of adaptive XBP1 UPR arm, primary screen, cell-based, CHO-XBP1 luciferase reporter, luminescence, uHTS; AID 463104, 2010; IRE1-XBP1 UPR activation; percent of tunicamycin response, DMSO as zero; hit rate 0.33% among 330,000; activation, % at 20 µM;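 active = versus positive control, 20 µM dose yields 30% or more activation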;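 note: 100% = tunicamycin at 10 µg/mL and 0% = DMSO only wells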
#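 incubation = overnight seeding at 37 °C, 6 h compound treatment at 37 °C | assay system = CHO-XBP1 cells stably carrying IRE1-XBP1-driven luciferase reporter | input = 1000 cells per well | detection = luciferase luminescence | dosing = single point, 20 µM final compound, 1% DMSO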
# CHOP inh = inhibitors of CHOP promoter induction, primary screen, cell-based, unfolded protein response, luciferase reporter. AID 2732, 2010. inhibition, % at 10 µM. hit rate 3.8% among 220,000. CHO-K1 CHOP-promoter luciferase, tunicamycin-induced, 15-18 h;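 active = compounds that reduced the stress-induced luciferase reporter signal by more than about 70% of percent inhibition, limit read from the data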;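 note: 0% = tunicamycin plus vehicle and 100% = wells without tunicamycin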
# Fh CTSL1 inh = Fasciola hepatica cathepsin L1 inhibitors, primary screen, counter-screen for PFM18AAP inhibitor project, biochemical, QFRET, fluorogenic peptide substrate. inhibition, % at 5.96 µM. AID 1906, 2009. hit rate 0.49% among 300,000. recombinant F. hepatica cathepsin L1, Z-Leu-Arg-MCA fluorescence;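 active = inhibition above the mean of all tested compounds plus 3 SD, set per screening campaign, cut at about 17% in these data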;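 note: 0% = plate median of test compound wells and 100% = 1 µM Z-Phe-Ala-diazomethylketone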
# UPR CHOP act = activators of apoptotic CHOP UPR arm, primary screen, cell-based, CHO-CHOP luciferase reporter, luminescence, uHTS | AID 449763, 2010 | hit rate 0.34% among 330,000 | UPR activation; percent of tunicamycin response over DMSO baseline | activation, % at 10 µM;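 active = at 10 µM dose, activation of 40% or more, normalized to positive control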;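 note: 100% = tunicamycin at 10 µg/mL and 0% = DMSO alone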
#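 System: CHO-CHOP luciferase reporter cell line; amount: 500 cells/well; buffer or medium: F12 medium containing 10% fetal bovine serum; incubation: 6 h compound exposure at 37 °C after overnight seeding; measured by: luciferase luminescence after 10 min with Steady-Glo reagent; evaluation: % reporter activation, DMSO baseline versus tunicamycin full activation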
# UCH37 DUB inh = inhibitors of human UCH37 deubiquitinase, primary screen, biochemical, Ub-AMC cleavage, fluorescence; Ubiquitin carboxyl-terminal hydrolase isozyme L5 (Homo sapiens), Q9Y5K5; purified proteasome/UCH37; inhibition, % (concentration not given with the values); hit rate 0.33% among 330,000;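 active = mean inhibition over replicate wells above about 20%, limit read from the data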;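 note: 0% = compound-free wells with enzyme and 100% = wells lacking proteasome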
# Target sequence (Q9Y5K5 whole entry, looked up): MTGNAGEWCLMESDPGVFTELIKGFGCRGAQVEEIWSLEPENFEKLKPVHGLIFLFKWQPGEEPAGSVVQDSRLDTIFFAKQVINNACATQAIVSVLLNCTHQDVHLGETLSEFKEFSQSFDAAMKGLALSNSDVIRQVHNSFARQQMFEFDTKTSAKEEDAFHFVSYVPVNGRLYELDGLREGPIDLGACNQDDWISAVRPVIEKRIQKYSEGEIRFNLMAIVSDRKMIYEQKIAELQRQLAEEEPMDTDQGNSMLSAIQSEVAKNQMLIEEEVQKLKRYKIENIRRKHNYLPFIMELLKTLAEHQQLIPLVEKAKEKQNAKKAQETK
#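 Signal – fluorescence, ex 355 nm, em 460 nm · System – Proteasome-bound UCH37 · Input – 0.15 nM proteasome as dispensed · Timing – 30 min preincubation with enzyme, 25 min cleavage at room temperature · Read-out basis – percent inhibition of cleavage signal versus uninhibited and no-proteasome wells · Medium – Tris-HCl pH 7.4 with ATP-MgCl2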
# * hit, by the source's call; / = not tested or not shown. Only a selection was taken, and hits are over-represented in it overall.
SMILES,XBP1 UPR activ,CHOP inh,Fh CTSL1 inh,UPR CHOP act,UCH37 DUB inh
O=C(NN=Cc1ccc(OC(=O)c2ccc([N+](=O)[O-])cc2)cc1)c1cccnc1,/,/,/,/,4
COc1cc(CNC2CCCC2)cc(Cl)c1OCc1ccc(F)cc1,-1,67,2,1,2
O=C(CSc1ncnc2c1cnn2-c1ccc(Cl)cc1)NCc1ccc2c(c1)OCO2,0,72*,0,3,/
Cc1ccc(-n2c(C)cc(C=NNc3ccc([N+](=O)[O-])cn3)c2C)c(C)c1,/,/,/,/,3
CC(C)[C@@H]1CC[C@@H](C)c2c(-c3ccccc3)n[nH]c21,-1,92*,3,-3,0
CCN(CC)S(=O)(=O)c1cccc(N=Nc2sc(N)nc2C)c1,-3,/,-4,2,5
COc1ccc(C=NNC(=O)c2cccc(Br)c2)cc1COc1ccccn1,/,/,/,/,2
CCCOc1ccc(-c2c(C(=O)NN=C(C)c3ccncc3)nnn2-c2nonc2N)cc1,/,/,/,/,2
CC1(C)CC(=O)C2=C(C1)NC(=O)CC2c1cc(F)ccc1F (stereo not drawn),1,6,1,3,5
Cc1ccc(CNc2oc(COc3ccccc3Cl)nc2C#N)cc1,-4,85*,4,1,3
CCOC(=O)[C@H]1O[C@@H]1C(=O)N[C@@H](CC(C)C)C(=O)NCCC(C)C,-7,8,106*,0,0
CCC1CCCCN1CCCNC(=O)C1CC(=O)N(CCc2ccccc2)C1 (stereo not drawn),-1,/,28*,0,2
C=CCn1c(SCc2n[nH]c(=S)n2-c2ccccc2)nnc1-c1ccccc1,-2,0,-1,0,5
Cc1ccc(C=Nn2c(-c3cccs3)n[nH]c2=S)cc1,/,/,/,/,6
Cc1ccc(NC(NC(=O)c2cccs2)C(Cl)(Cl)Cl)cc1C (stereo not drawn),0,80*,0,-1,4
O=C(/C(=C/O)N=Nc1ccccc1)c1ccncc1,-3,19,3,-4,12
O=C(Nc1cc(C(F)(F)F)ccc1Cl)C1CCN(c2nnc(-n3cccc3)s2)CC1,/,83*,/,/,0
CCOc1cc(-c2nc(-c3ccc(OC)cc3)no2)cc(OCC)c1OCC,0,26,2,1,0
Cn1cc(C(=O)c2ccc(Cl)cc2Cl)cc1C(=O)NN=C(N)COc1ccc(Cl)cc1Cl,/,/,/,/,-1
CCOc1cc(C(=O)O/N=C(\N)c2ccc([N+](=O)[O-])cc2)cc(OCC)c1OCC,2,79*,0,5,2
Nc1nnnn1N=Cc1ccccc1OCc1ccc(Cl)cc1Cl,/,/,/,/,1
COc1ccc(Cl)cc1CN1CCN(c2nc(C)cc(C)c2C#N)CC1,-4,7,0,0,-3
CC(C)[C@H](NC(=O)c1ccccc1)C(=O)OCC(=O)c1ccc2c(c1)NC(=O)CO2,-4,23,-6,3,7
O=C(c1ccc(Cl)c(Cl)c1)N(Cc1ccco1)c1ccc(O)cc1,-2,87*,-1,-1,-1
CC1Oc2ccccc2N(Cc2ccccc2Cl)C1=O (stereo not drawn),2,89*,-1,4,1
SMILES,XBP1 UPR activ,CHOP inh,Fh CTSL1 inh,UPR CHOP act,UCH37 DUB inh
COc1ccc(/C(O)=C2/C(=O)C(=O)N(CCCN3CCOCC3)C2c2ccc(C(C)C)cc2)cc1 (stereo not drawn),-2,/,/,1,20*
Cc1sc(NN=C/C=C/c2ccccc2)nc1-c1ccccc1,/,/,/,/,-9
CC1=NC(=O)C(N=Nc2ccccc2C(=O)O)N1c1ccccc1 (stereo not drawn),6,-17,/,2,21*
COc1ccc(-c2cc(C(=O)Nc3cc(S(N)(=O)=O)ccc3C)c3ccccc3n2)cc1OC,-4,/,22*,-1,-99
S=c1[nH]nc(-c2ccncc2)n1N=C/C=C/c1ccco1,/,/,/,/,15
O=C(COC(=O)c1ccc(O)cc1)NC(=O)NCc1ccccc1,3,/,/,-3,1
O=S(=O)(NN=C1CC(c2ccccc2)Oc2ccccc21)c1ccccc1 (stereo not drawn),/,/,/,/,4
CN(C)/C=C1\C(=O)ON=C1c1ccccc1,5,20,-2,-2,2
COc1ccc(/C=N/NC(=O)c2ccoc2C)cc1COc1c(C)cccc1C,9,88*,3,18,/
O=C(NN=Cc1ccc([N+](=O)[O-])o1)c1cccc(S(=O)(=O)N2CCOCC2)c1,/,/,/,/,11
O=C(CNc1ccc2ccccc2c1)N/N=C/C=C/c1cccc([N+](=O)[O-])c1,-1,90*,2,1,/
CCn1cc(C=NNC(=O)c2ccccc2Cl)cn1,/,/,/,/,-1
COc1ccc(-c2nn(-c3ccccc3)cc2C(=O)NN=Cc2ccc([N+](=O)[O-])o2)cc1,/,/,/,/,7
Cc1cc(NN=Cc2ccccc2)nc(N)n1,/,/,/,/,6
COc1ccc(-c2cc(C(=O)Nc3c(Cl)cc(Cl)cc3Cl)c3ccccc3n2)cc1OC,3,79*,0,3,-167
O=C(O)c1ccccc1C(=O)Nc1ccccc1,0,24,-4,0,2
CCN(CC)c1ccc(NC(=O)Nc2cccc3ccccc23)cc1,1,/,2,6,-9
Cn1c2ccccc2c2c(C(=O)O)cn(C3CCCC3)c(=O)c21,-3,23,18*,0,-170
Cc1ccc(C)c(N=Cc2cc3c(cc2[N+](=O)[O-])OCO3)c1,4,81*,2,3,0
O=C(NN=Cc1cc([N+](=O)[O-])ccc1O)C1CCCCC1,/,/,/,/,11
CCOc1ccc(N=C2SC(C(=O)Nc3ccccc3C#N)C(N)=C2C(=O)Nc2ccc(Cl)cc2)cc1 (stereo not drawn),1,76*,12,-1,1
CC(=O)Nc1ccc(NC(=O)CSc2ccc(-c3ccco3)nn2)cc1,-1,5,2,-1,2
CC1=C(C(=O)OC2CCCCC2)C(c2cccs2)n2c(nc3ccccc32)N1 (stereo not drawn),3,84*,0,2,1
O=[N+]([O-])c1ccc(NN=Cc2c[nH]c3ccccc23)c(S(=O)(=O)Nc2ccc(Cl)cc2)c1,/,/,/,/,13
CCc1nc2c(c(=O)c3ccccc3n2C)c(=O)n1C1CCCCCC1,6,60,5,-4,3

# High-throughput results (PubChem BioAssay)
